Laboratory results published in ChEMBL document CHEMBL4513216, “Probing the Open Global Health Chemical Diversity Library for Multistage-Active Starting Points for Next-Generation Antimalarials” (ACS Infect Dis, 2020).

Test: Toxicity liver stage against HepG2, at 10uM
Assay type: cell-based
Parameters: test concentration 10 uM, cell line HepG2-A16-CD81EGFP
Conditions: human, HepG2-A16-CD81EGFP cells; read-out: INHIBITION
In short: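 Uninfected HepG2-A16-CD81EGFP cells, 3 × 10^3 per well, 1536-well, plated on prespotted compound at 10 μM final, parasite-free screening media added to match infected plates; puromycin 10 μM positive, DMSO 0.5% negative; run in parallel with 48 h PbLuc assay at 37 °C, 5% CO2; viability by CellTiter-Glo luminescence, normalized to controls.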

| SMILES | cytotoxicity at 10 µM [%] |
| --- | --- |
| CCc1nccn1C1CCCN(C(=O)c2cc[nH]n2)C1 (stereo unspecified) | 4.54 |
| O=C(NCCOCC(F)(F)F)c1ccc(-c2ccco2)[nH]c1=O | -8.5 |
| CC(C)NC(=O)Cn1cc(-c2ccccc2)cn1 | -0.577 |
| CN1CCC/C1=N\S(=O)(=O)c1ccc(NC(=O)CCc2cccs2)cc1 | -8.55 |
| CC(C)c1noc(C(C)N2CCN(CCCN3CCCC3=O)CC2)n1 (stereo unspecified) | -14.3 |
| N#Cc1cccnc1N1CCC(OCc2ccccc2)CC1 | -7.43 |
| CCn1cnnc1CNC(=O)NC(c1ccccc1)C1CCCC1 (stereo unspecified) | 12 |
| O=C(NCCCC(=O)N1CCN(CC2CC2)c2ccccc21)C1CC1 | -9.59 |
| COc1ccc2c(c1)CC(NC(=O)NCc1cccs1)CO2 (stereo unspecified) | 7.52 |
| CNS(=O)(=O)c1ccc(CNC(=O)C2CCCO2)cc1 (stereo unspecified) | 2.45 |
| O=C(CN1CC(c2nc(-c3ccco3)no2)C1)NCCc1ccccc1 | -9.54 |
| O=C(COCCOc1ccccc1)NC1CCN(c2ccccn2)CC1 | -4.56 |
| Cc1nc(CN2CCC3(CC2)CC(c2cccnc2)C(=O)N3C)cs1 (stereo unspecified) | 9.95 |
| COc1ccc(CCC(=O)NCCC2CCCO2)cc1Br (stereo unspecified) | 2.6 |
| CC(C)(C)CNC[C@H]1Cn2ccnc2CO1 | -6.17 |
| CC(C)c1nc(CN(C)CC2CCN(CCO)CC2)no1 | -4.32 |
| CC(CN1CCN(C)CC1)NC(=O)c1cc(Cl)c2c(c1)OCO2 (stereo unspecified) | -14 |
| CN(Cc1ccncc1)C(=O)CCNS(=O)(=O)c1cccnc1 | 0.541 |
| Cc1cc2n(n1)CC(CNCc1ccc(-n3cccn3)cc1)CN2 (stereo unspecified) | -2.95 |
| Cn1cnc2cc(C(=O)NS(=O)(=O)c3ccccc3Cl)ccc21 | -7.43 |
| CCC1c2ccsc2CCN1C(=O)NCCNc1ncccn1 (stereo unspecified) | -13.6 |
| O=C(CSc1nc2c(cnn2CCO)c(=O)[nH]1)NC1CCCCC1 | -8.07 |
| Cc1cc(N2CCOC(C(F)(F)F)C2)nc(-c2ccccc2)n1 (stereo unspecified) | -1.23 |

| SMILES | cytotoxicity at 10 µM [%] |
| --- | --- |
| COc1ccc(C(C)NC(=O)Nc2nccs2)cc1OC (stereo unspecified) | 4.37 |
| O=C(O)c1cc2c(nc1-c1cncnc1)CCN(C1CCOC1)CC2 (stereo unspecified) | -1.61 |
| CCCc1cc(N2CCC(NCC3(O)CCCCC3)CC2)nc(C)n1 | -2.48 |
| NC(=O)CN1CCC(c2cc(C(F)(F)F)n3ccnc3n2)CC1 | -2.28 |
| CC(NC(=O)NCCCN(C(C)C)S(C)(=O)=O)c1ccncc1 (stereo unspecified) | -14.9 |
| CC(C)CNC(=O)NC(=O)CNc1ccccc1SCC(C)C#N (stereo unspecified) | -8.05 |
| COCCN(Cc1sccc1C)C(=O)c1c(O)cccc1F | -137 |
| Cc1ccc(C(=O)NCCCS(C)(=O)=O)c(=O)[nH]1 | -7.6 |
| CS(=O)(=O)CCCN1CCOC2(CCc3ccccc32)C1 (stereo unspecified) | -5.14 |
| CCOc1ccc(NC(=O)Nc2cnc(N3CCOCC3)nc2)cc1 | -11.4 |
| Cc1nccn1C1CCCN(C(=O)c2ccc3nncn3c2)C1 (stereo unspecified) | -2.42 |
| C[C@@H]1CN(c2ccc3c(Cl)ccnc3c2F)CC(C(N)=O)O1 (stereo partly specified) | 4.11 |
| CC(Cc1ccco1)NC(=O)Nc1cnn(CC(N)=O)c1 (stereo unspecified) | 7.82 |
| O=C(Nc1cccnc1)[C@H]1C[C@H]2OCC[C@H]2N(CC2CC2)C1 | 4.7 |
| Cc1cc(CC2COCCN(CCc3ccccc3)C2)ncn1 (stereo unspecified) | 2.04 |
| Cc1noc(C(C)C)c1C(=O)NCCCN1CCNCC1 | -24.7 |
| COCCOc1nc(-c2ccccc2Cl)no1 | 9.4 |
| Cc1n[nH]c(C)c1C1COCCN1C(=O)c1ccc(Cl)o1 (stereo unspecified) | -1.01 |
| O=C(NC1CCS(=O)(=O)C1)c1cn(C2CC2)c(=O)c2ccccc12 (stereo unspecified) | -5.65 |
| O=C(Cn1c(=O)[nH]c2cn(-c3ccccc3)c(=O)n21)NC1CCCCC1 | -0.2 |
| Cc1nc(C2(NC(=O)NCc3cc(C#N)ccc3F)CCCC2)no1 | -4.2 |
| CC(C)Nc1ncnc2c1CCN(c1cc(C(F)(F)F)ncn1)CC2 | 6.07 |
| Cc1ccc2c(c1)C(NCc1ccccn1)CC2 (stereo unspecified) | 5.47 |

| SMILES | cytotoxicity at 10 µM [%] |
| --- | --- |
| Cc1ccccc1-c1cncc(C2CCN(C)CC2)n1 | -6.13 |
| CS(=O)(=O)c1ccc(C(=O)N2CCCC(n3cccn3)C2)cc1 (stereo unspecified) | -6.98 |
| CC(=O)NC1CCCN(C(=O)CNc2cc(Cl)cc(Cl)c2)C1 (stereo unspecified) | -1.68 |
| Cc1cnn(C2CN(c3ncnc4[nH]ccc34)C2)c1 | 8 |
| Cc1ccc(F)cc1CC(=O)N1CC[C@@]2(O)CCNC[C@H]2C1 | 2.38 |
| CC(C)(C)CN1CCC(c2nnc(Cn3ccnc3)n2C2CC2)CC1 | -5.02 |
| O=C(C1CC1)N1CCc2c(ncnc2NCCc2nc3c(s2)CCC3)C1 | -1.05 |
| CCCc1nc(C)c(C(=O)Nc2cccc(C)n2)s1 | -40.8 |
| CC(C)N(C)C(=O)C1=NOC2(CCN(C(=O)c3ccncc3)C2)C1 (stereo unspecified) | -0.237 |
| CC1CCN(C(=O)Cc2ccc(S(=O)(=O)C(F)F)cc2)CC1 | 2.98 |
| Cn1cccc1C(=O)N1CC[C@H]2[C@@H]1CCC(=O)N2CC1CC1 | -11.1 |
| CN(C)Cc1ccc(C2CCCCN2C(=O)c2cccnn2)cc1 (stereo unspecified) | -3.29 |
| Cc1nc(O)cc(CCNC(=O)CN2CCCCCC2)n1 | 0.458 |
| N#Cc1cccc(S(=O)(=O)N2CC(CC(=O)O)c3ccccc32)c1 (stereo unspecified) | -1.11 |
| O=C(O)CC1COCCN1Cc1ccccc1-c1ccccc1 (stereo unspecified) | 12.9 |
| O=C1CC[C@@H]2[C@@H](CCN2S(=O)(=O)C2CC2)N1CC1CC1 | -79.4 |
| CN(C)C(=O)c1ccc(N2CCC3(CCC(=O)N(CCO)C3)CC2)nc1 | 3.8 |
| COc1cccc(-c2nc(CNCCCn3cccn3)cs2)c1 | -19.7 |
| Cc1cc(O)nc(C2CN(CCC(F)(F)F)CCO2)n1 (stereo unspecified) | -27.4 |
| c1ccc(-c2nc(CN3CCOC(Cn4cccn4)C3)no2)cc1 (stereo unspecified) | 10.1 |
| CN1CCOC(CNCC(=O)NCCCc2ccccc2)C1 (stereo unspecified) | -3.23 |
| Cc1ccc(OCCN2CCCC(c3cc(C(N)=O)[nH]n3)C2)cc1 (stereo unspecified) | -9.14 |
| COc1ccc(F)c(CNC2CCCc3nc(N(C)C)ncc32)c1 (stereo unspecified) | 1.81 |

| SMILES | cytotoxicity at 10 µM [%] |
| --- | --- |
| COc1ncccc1-c1ncccc1NC(=O)C(C)C | 3.78 |
| CC(C)(C)c1nnc(CN2CCN(C(=O)CC3CCCCC3)CC2)o1 | 15.3 |
| Cc1c(CC(=O)N2CCN(CC(F)(F)F)CC2)nnn1-c1ccccc1 | -14.8 |
| O=C1CC(c2ccccc2)c2c(n3ccsc3nc2=O)N1 (stereo unspecified) | -4.74 |
| CC(O)CN1CCN(Cc2csc(-c3cnn(C)c3)n2)CC1 (stereo unspecified) | -4.1 |
| CCn1nc(C)c2nc(C(C)C)nc(N3CCC(O)CC3)c21 | 1.3 |
| COCCNC(=O)[C@H]1C[C@@H]2CCN(c3nncs3)C[C@H]2O1 | -2.12 |
| CN(Cc1ccco1)C[C@H]1OC[C@@H]2CCN(Cc3cccnc3)C[C@@H]21 | -7.9 |
| CC(C)NC(=O)N1C[C@H](OCc2cccnc2)[C@H]2COC[C@H]21 | 6.43 |
| COc1ccc(C(=O)NCC2CCCN(C3CCOCC3)C2)c(O)c1 (stereo unspecified) | 5.21 |
| CCn1c(SCC(=O)O)nnc1C(C)NC(=O)c1ccc(Cl)cc1 (stereo unspecified) | 3.52 |
| Cc1c(NCc2ccccc2C#N)cccc1S(=O)(=O)NC1CC1 | 30.4 |
| N#Cc1ccnc(N2CCN(Cc3cccc(F)c3)CC2)c1 | 0.795 |
| O=C(Nc1cccnc1)[C@H]1C[C@H]2OCC[C@H]2N(Cc2ccc(F)cc2)C1 | 0.592 |
| C1CCN(CCOC2CCNCC2)CC1 | 6.88 |
| OCCN1CCN(Cc2coc(-c3ccccc3)n2)CC1 | -5.03 |
| COCCNC(=O)c1nc2c(s1)CCCN2Cc1ccccc1 | 12.6 |
| O=C(Cn1ncc(N2CCNCC2)cc1=O)NCCc1ccc(F)cc1 | 0.342 |
| CC(C)CN1CCO[C@H]2CCN(c3cnccn3)CC[C@@H]21 | 2.31 |
| CN(C)C(=O)CN1CCCCC1c1nc(N)ncc1-c1cccc(F)c1 (stereo unspecified) | -3.68 |
| O=C(Cn1cc(-c2ccccc2)ncc1=O)Nc1nccs1 | -4.83 |
| CC(=O)N1CCN(CC=C(C)C)CC1 | 3.95 |
| O=C(Nc1ccc2scnc2c1)N1CCN([C@H]2CCCC[C@@H]2O)CC1 | -53.6 |

| SMILES | cytotoxicity at 10 µM [%] |
| --- | --- |
| Cc1ccc(N(C)S(=O)(=O)c2cc(C(=O)O)cs2)cc1 | 0.0898 |
| CN(C)c1nccc(C2CN(S(C)(=O)=O)C2)n1 | 6.95 |
| CNC(=O)c1cccc(CNC2CCCSc3ccccc32)c1 (stereo unspecified) | -2.64 |
| CN(C)C(=O)C1CN(c2ccncn2)CCN(C2CCOCC2)C1 (stereo unspecified) | -0.621 |
| CN(Cc1ccccc1)S(=O)(=O)N1C[C@@H](C(=O)O)[C@H](C2CC2)C1 | -150 |
| CC1CN(Cc2ccccc2Cn2cccn2)CCN1C (stereo unspecified) | -132 |
| Cn1cccc1C1CCCCCN1C(=O)c1ccc(NC2CC2)nc1 (stereo unspecified) | -9.24 |
| O=C(c1cc(Cl)c2c(c1)OCO2)N1CCN(c2nccs2)CC1 | -3.6 |
| O=C(CC1CC1)N1CCC2(CC1)C(=O)NCCN2Cc1ccccc1 | -3.33 |
| CCc1nc(CN2CCOC(Cn3cncn3)C2)no1 (stereo unspecified) | -5.71 |
| Cc1ccc(C)c(C(NC(=O)C(C)(C)C)c2cccnc2)c1 (stereo unspecified) | -3.7 |
| Cc1cccc(NC(=O)Cn2ncc(SCC(N)=O)c(Cl)c2=O)c1C | -15.7 |
| Cc1ccc(CN2CCn3c(C(=O)N(C)C)cnc3C2)cc1 | -68.9 |
| Cc1nn(C)c(C)c1C1CCCN1C(=O)c1ccc(N(C)C)nc1 (stereo unspecified) | -7.19 |
| COCCN1Cc2ccccc2C2(CCN(C(=O)c3ccno3)CC2)C1 | 5.58 |
| COc1cc(Cl)ccc1C(=O)NCc1nncn1C | -4.35 |
| CN(CCC#N)C(=O)CN1CCCN(Cc2noc(C3CC3)n2)CC1 | 6.39 |
| CN(C)c1nccc(NCc2cc(-c3ccco3)n[nH]2)n1 | 2.27 |
| COCC(=O)Nc1cnc(N2CCCC2)nc1 | -5.93 |
